From ChEMBL document CHEMBL1150300, “Synthesis of 5-chloro-N-aryl-1H-indole-2-carboxamide derivatives as inhibitors of human liver glycogen phosphorylase a” (Bioorg Med Chem, 2008)

These molecules were tested against T1, Glycogen phosphorylase, liver form (Homo sapiens, UniProt P06737) (assay: Inhibition of human liver glycogen phosphorylase a).
T1 sequence (P06737 whole entry): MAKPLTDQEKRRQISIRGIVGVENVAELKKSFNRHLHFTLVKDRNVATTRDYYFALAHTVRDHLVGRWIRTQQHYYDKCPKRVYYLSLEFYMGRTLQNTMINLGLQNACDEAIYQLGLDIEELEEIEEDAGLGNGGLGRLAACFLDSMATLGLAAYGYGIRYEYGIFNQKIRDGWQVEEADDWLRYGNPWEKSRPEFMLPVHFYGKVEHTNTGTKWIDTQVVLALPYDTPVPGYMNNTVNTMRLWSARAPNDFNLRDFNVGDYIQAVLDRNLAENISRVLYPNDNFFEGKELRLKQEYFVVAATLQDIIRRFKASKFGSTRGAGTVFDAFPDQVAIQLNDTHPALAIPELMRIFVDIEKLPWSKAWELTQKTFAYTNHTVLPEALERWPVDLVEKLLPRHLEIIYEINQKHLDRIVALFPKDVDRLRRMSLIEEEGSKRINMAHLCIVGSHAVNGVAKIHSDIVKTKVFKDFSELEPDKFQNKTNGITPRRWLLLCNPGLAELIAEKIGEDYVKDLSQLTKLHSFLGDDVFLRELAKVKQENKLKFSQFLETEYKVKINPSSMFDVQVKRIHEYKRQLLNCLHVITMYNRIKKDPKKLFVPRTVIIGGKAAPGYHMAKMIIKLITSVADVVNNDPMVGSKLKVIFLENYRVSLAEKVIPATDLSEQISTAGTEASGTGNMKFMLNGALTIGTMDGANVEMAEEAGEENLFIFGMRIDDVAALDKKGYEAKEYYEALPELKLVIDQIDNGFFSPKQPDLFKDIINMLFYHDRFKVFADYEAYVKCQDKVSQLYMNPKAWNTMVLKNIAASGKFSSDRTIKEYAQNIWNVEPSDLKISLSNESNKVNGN

IC50 | SMILES
1200 nM | O=C(Nc1ccc(CCO)cc1)c1cc2cc(Cl)ccc2[nH]1
3600 nM | COCC(O)c1ccc(NC(=O)c2cc3cc(Cl)ccc3[nH]2)cc1 (configuration not stated)
> 10000 nM | O=C(Nc1nc(C(O)CO)cs1)c1cc2cc(Cl)ccc2[nH]1 (configuration not stated)
5800 nM | O=C(Nc1ccc(C(CO)CO)cc1)c1cc2cc(Cl)ccc2[nH]1
6200 nM | O=C(Nc1cccc(CCO)c1)c1cc2cc(Cl)ccc2[nH]1
2100 nM | O=C(Nc1ccc(C(O)CO)c([N+](=O)[O-])c1)c1cc2cc(Cl)ccc2[nH]1 (configuration not stated)
> 10000 nM | CC(C)(O)C(O)c1ccc(NC(=O)c2cc3cc(Cl)ccc3[nH]2)cc1 (configuration not stated)
> 10000 nM | O=C(Nc1ccccc1CCO)c1cc2cc(Cl)ccc2[nH]1
7400 nM | O=C(Nc1ccc(C(O)CO)c(-c2ccccc2)c1)c1cc2cc(Cl)ccc2[nH]1 (configuration not stated)
2500 nM | COc1cc(NC(=O)c2cc3cc(Cl)ccc3[nH]2)ccc1C(O)CO (configuration not stated)
1600 nM | O=C(Nc1ccc(CO)cc1)c1cc2cc(Cl)ccc2[nH]1
340 nM | O=C(Nc1ccc(C(O)CO)c(F)c1)c1cc2cc(Cl)ccc2[nH]1 (configuration not stated)
250 nM | O=C(Nc1ccc(C(O)CO)cn1)c1cc2cc(Cl)ccc2[nH]1 (configuration not stated)
4400 nM | O=C(Nc1ccc(C(O)CO)nc1)c1cc2cc(Cl)ccc2[nH]1 (configuration not stated)
1100 nM | O=C(Nc1ccc(C(O)CO)cc1Cl)c1cc2cc(Cl)ccc2[nH]1 (configuration not stated)
2600 nM | Cc1cc(C(O)CO)ccc1NC(=O)c1cc2cc(Cl)ccc2[nH]1 (configuration not stated)
> 10000 nM | O=C(Nc1ccc(CCCO)cc1)c1cc2cc(Cl)ccc2[nH]1
1700 nM | Nc1cc(NC(=O)c2cc3cc(Cl)ccc3[nH]2)ccc1C(O)CO (configuration not stated)
420 nM | O=C(Nc1ccc(C(O)CO)cc1F)c1cc2cc(Cl)ccc2[nH]1 (configuration not stated)
3100 nM | O=C(Nc1ncc(C(O)CO)s1)c1cc2cc(Cl)ccc2[nH]1 (configuration not stated)
900 nM | O=C(Nc1ccc(C(O)CO)cc1)c1cc2cc(Cl)ccc2[nH]1 (configuration not stated)
440 nM | O=C(Nc1cnc(C(O)CO)cn1)c1cc2cc(Cl)ccc2[nH]1 (configuration not stated)

What follows are molecules tested on Hepatocyte (assay: Inhibition of glucagon-induced glycogenolysis in Sprague-Dawley rat hepatocytes).
Format: functional, cell-based
In short: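 Hepatocytes from fed male Sprague-Dawley rats (150–200 g), viability >85%, plated on collagen at 2.5 × 10⁵ cells/well. Washed cells incubated 30 min at 37 °C in glucose-free/calcium-free Hanks buffer with 0.1% DMSO and inhibitor at 0.1–10 µM, with or without 10 nM glucagon. Medium glucose read by glucose oxidase/peroxidase; IC50 by logistic regression.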

SMILES | IC50
O=C(N[C@@H](Cc1ccc(F)cc1)C(=O)N1CCC(O)CC1)c1cc2cc(Cl)ccc2[nH]1 | 1700 nM
O=C(Nc1ccc(C(O)CO)cn1)c1cc2cc(Cl)ccc2[nH]1 (configuration not stated) | 620 nM

What follows are molecules tested on Mus musculus (assay: Hypoglycemic activity against C57BL/KsJ db/db mouse assessed as reduction of blood glucose at 50 mg/kg, po after 2 hrs relative to control).
Format: functional
Set-up: scale not given: the % may be the effect or the level left
In short: (§1)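 Male C57BL/KsJ db/db mice, 6 weeks old, on commercial diet, grouped (n = 6) to uniform blood glucose and body weight; non-fasted pre-dose glucose measured next day. Single oral dose at 10 mL/kg; blood glucose measured at 2 h. Activity given as percentage decrease versus vehicle-treated controls, significance by unpaired t-test on mean glucose.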

SMILES | Activity
O=C(N[C@@H](Cc1ccc(F)cc1)C(=O)N1CCC(O)CC1)c1cc2cc(Cl)ccc2[nH]1 | 20%
O=C(Nc1ccc(C(O)CO)cn1)c1cc2cc(Cl)ccc2[nH]1 (configuration not stated) | 26%

Each molecule was assayed on Mus musculus (assay: Hypoglycemic activity against C57BL/KsJ db/db mouse assessed as reduction of blood glucose at 30 mg/kg, po after 2 hrs relative to control).
Format: functional
Set-up: scale not given: the % may be the effect or the level left
In short: as §1

SMILES | Activity
O=C(Nc1ccc(C(O)CO)cn1)c1cc2cc(Cl)ccc2[nH]1 (configuration not stated) | 13%
